Results from ChEMBL document CHEMBL1137710, “Synthesis and in vitro antitumor activity of new quinoxaline derivatives” (2009).

What was measured:
Type in all cases: functional
SK-MEL-28 = test: Growth inhibition of human SK-MEL-28 cells after 48 hrs by sulforhodamine B assay; settings: SK-MEL-28, 48 h
Procedure, shortened: (§1)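 NCI 60-human-tumor-cell-line panel, with compounds tested over a 5-log dose range. Values are taken from dose-response curves as log10 molar concentrations: GI50 is 50% net growth inhibition, TGI is total growth inhibition, and LC50 is 50% net cell death.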

NCI-H460 = test: Anticancer activity against human NCI-H460 cells assessed as cell growth at 100 uM after 48 hrs by sulforhodamine B assay; settings: NCI-H460, 48 h, read-out: Activity
UO-31 = test: Growth inhibition of human UO31 cells after 48 hrs by sulforhodamine B assay; settings: UO-31, 48 h
Procedure, shortened: (§2)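 Run in the NCI 60-human-tumour-cell-line panel, tested over a 5-log dose range. Dose–response curves gave three values per cell line, each as a log10 molar concentration: GI50 (50% inhibition of net cell growth), TGI (total inhibition of net growth) and LC50 (50% net cell death). The mean graph midpoint is the arithmetic mean over all lines, with insensitive lines entered at the highest concentration tested.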

K562 = test: Growth inhibition of human K562 cells after 48 hrs by sulforhodamine B assay; settings: K562, 48 h; procedure, shortened: as §1
SW-620 = test: Growth inhibition of human SW620 cells after 48 hrs by sulforhodamine B assay; settings: SW-620, 48 h; procedure, shortened: as §2
MCF7 [1] = test: Anticancer activity against human MCF7 cells assessed as cell growth at 100 uM after 48 hrs by sulforhodamine B assay; settings: MCF7, 48 h, read-out: Activity
CAKI-1 = test: Growth inhibition of human Caki1 cells after 48 hrs by sulforhodamine B assay; settings: CAKI-1, 48 h; procedure, shortened: as §1
SNB-19 = test: Growth inhibition of human SNB19 cells after 48 hrs by sulforhodamine B assay; settings: SNB-19, 48 h; procedure, shortened: as §2
U-251 = test: Growth inhibition of human U251 cells after 48 hrs by sulforhodamine B assay; settings: U-251, 48 h; procedure, shortened: as §2
HL-60(TB) = test: Growth inhibition of human HL-60(TB) cells after 48 hrs by sulforhodamine B assay; settings: HL-60, 48 h
Procedure, shortened: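 Tested only on compounds active in a three-line prescreen, in the NCI 60-human-tumour-cell-line panel over a 5-log dose range. Values come from dose–response curves as log10 molar GI50, the concentration inhibiting 50% net cell growth. Log10 TGI (total growth inhibition) and log10 LC50 (50% net cell death) were derived too. Mean graph midpoints include insensitive lines at the highest concentration tested.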

[2] = Growth inhibition of human […] cells after 48 hrs by sulforhodamine B assay; procedure, shortened: as §1
UACC-62 = test: Growth inhibition of human UACC62 cells after 48 hrs by sulforhodamine B assay; settings: UACC-62, 48 h; procedure, shortened: as §2
NCI-H322M = test: Growth inhibition of human NCI-H322M cells after 48 hrs by sulforhodamine B assay; procedure, shortened: as §1
M14 = test: Growth inhibition of human M14 cells after 48 hrs by sulforhodamine B assay; settings: M14, 48 h; procedure, shortened: as §1
[3] = Growth inhibition of human Hs 578T cells after 48 hrs by sulforhodamine B assay; procedure, shortened: as §1
OVCAR-8 = test: Growth inhibition of human OVCAR8 cells after 48 hrs by sulforhodamine B assay; settings: OVCAR-8, 48 h; procedure, shortened: as §1
NCI/ADR-RES = test: Growth inhibition of human NCI/ADR-RES cells after 48 hrs by sulforhodamine B assay; procedure, shortened: as §1
PC-3 = test: Growth inhibition of human PC3 cells after 48 hrs by sulforhodamine B assay; settings: PC-3, 48 h; procedure, shortened: as §1
MDA-MB-435 = test: Growth inhibition of human MDA-MB-435 cells after 48 hrs by sulforhodamine B assay; settings: MDA-MB-435, 48 h; procedure, shortened: as §1
786-0 = test: Growth inhibition of human 786-0 cells after 48 hrs by sulforhodamine B assay; settings: 786-0, 48 h; procedure, shortened: as §1
MCF7 [4] = test: Growth inhibition of human MCF7 cells after 48 hrs by sulforhodamine B assay; settings: MCF7, 48 h; procedure, shortened: as §1
HOP-62 = test: Growth inhibition of human HOP62 cells after 48 hrs by sulforhodamine B assay; settings: HOP-62, 48 h; procedure, shortened: as §1
SF-268 [5] = test: Growth inhibition of human SF268 cells after 48 hrs by sulforhodamine B assay; settings: SF-268, 48 h; procedure, shortened: as §1
OVCAR-4 = test: Growth inhibition of human OVCAR4 cells after 48 hrs by sulforhodamine B assay; settings: OVCAR-4, 48 h; procedure, shortened: as §1
SF-268 [6] = test: Anticancer activity against human SF268 cells assessed as cell growth at 100 uM after 48 hrs by sulforhodamine B assay; settings: SF-268, 48 h, read-out: Activity
NCI-H522 = test: Growth inhibition of human NCI-H522 cells after 48 hrs by sulforhodamine B assay; settings: NCI-H522, 48 h; procedure, shortened: as §1
LOX IMVI = test: Growth inhibition of human LOXIMVI cells after 48 hrs by sulforhodamine B assay; procedure, shortened: as §1
OVCAR-3 = test: Growth inhibition of human OVCAR-3 cells after 48 hrs by sulforhodamine B assay; settings: OVCAR-3, 48 h; procedure, shortened: as §1
IGROV-1 = test: Growth inhibition of human IGROV1 cells after 48 hrs by sulforhodamine B assay; settings: IGROV-1, 48 h; procedure, shortened: as §1
[7] = read-out: pLC50 (the source's name) (converted)

For `COc1cc(CNc2nc3cc(N)cc(N)c3nc2-c2ccccc2)cc(OC)c1`, the GI50 (SK-MEL-28) was 1.78 µM, the CC50 (SK-MEL-28; [7]) was > 100 µM and the TGI (SK-MEL-28; read-out: pTGI (converted)) was 8.71 µM. For the same molecule, the growth at 100 µM (NCI-H460) was -1%, the GI50 (UO-31) was 4.07 µM and the CC50 (UO-31; [7]) was > 100 µM. The TGI (UO-31; read-out: pTGI (converted)) was > 100 µM, the GI50 (K562) was 3.63 µM and the LC50 (K562) was > 100 µM. For the same molecule, the TGI (K562; read-out: pTGI (converted)) was 9.33 µM, the GI50 (SW-620) was 4.47 µM and the CC50 (SW-620; [7]) was > 100 µM. For the same molecule, the TGI (SW-620; read-out: pTGI (converted)) was > 100 µM, the growth at 100 µM (MCF7 [1]) was -72% and the GI50 (CAKI-1) was 15.8 µM. For the same molecule, the CC50 (CAKI-1; [7]) was > 100 µM, the TGI (CAKI-1; read-out: pTGI (converted)) was > 100 µM and the GI50 (SNB-19) was 23.4 µM. The LC50 (SNB-19) was > 100 µM, the TGI (SNB-19; read-out: pTGI (converted)) was > 100 µM and the GI50 (U-251) was 5.13 µM. The LC50 (50% net cell kill) (U-251) was > 100 µM, the TGI (U-251; read-out: pTGI (converted)) was > 100 µM and the GI50 (HL-60(TB)) was 3.8 µM. The LC50 (HL-60(TB)) was > 100 µM, the TGI (HL-60(TB); read-out: pTGI (converted)) was > 100 µM and the GI50 [2] was 2.19 µM. For the same molecule, the LC50 [2] was > 100 µM, the TGI ([2]; read-out: pTGI (converted)) was 6.17 µM and the GI50 (UACC-62) was 5.37 µM. The CC50 (UACC-62; [7]) was > 100 µM, the TGI (UACC-62; read-out: pTGI (converted)) was 30.9 µM and the GI50 (NCI-H322M) was 44.7 µM. The LC50 (NCI-H322M) was > 100 µM, the TGI (NCI-H322M; read-out: pTGI (converted)) was > 100 µM and the GI50 (M14) was 10 µM. The CC50 (M14; [7]) was > 100 µM, the TGI (M14; read-out: pTGI (converted)) was 49 µM and the GI50 [3] was 8.51 µM. For the same molecule, the CC50 [3, 7] was > 100 µM, the TGI ([3]; read-out: pTGI (converted)) was > 100 µM and the GI50 (OVCAR-8) was 2.82 µM. The CC50 (OVCAR-8; [7]) was > 100 µM, the TGI (OVCAR-8; read-out: pTGI (converted)) was 8.13 µM and the GI50 (NCI/ADR-RES) was 5.5 µM. For the same molecule, the CC50 (NCI/ADR-RES; [7]) was > 100 µM, the TGI (NCI/ADR-RES; read-out: pTGI (converted)) was 33.1 µM and the GI50 (PC-3) was 3.02 µM. For the same molecule, the CC50 (PC-3; [7]) was > 100 µM, the TGI (PC-3; read-out: pTGI (converted)) was 14.5 µM and the GI50 (MDA-MB-435) was 2.14 µM. For the same molecule, the TGI (MDA-MB-435; read-out: pTGI (converted)) was 4.27 µM, the GI50 (786-0) was 12.6 µM and the CC50 (786-0; [7]) was > 100 µM. The TGI (786-0; read-out: pTGI (converted)) was 44.7 µM, the GI50 (MCF7 [4]) was 8.32 µM and the CC50 (MCF7 [4]; [7]) was > 100 µM. For the same molecule, the TGI (MCF7 [4]; read-out: pTGI (converted)) was > 100 µM, the GI50 (HOP-62) was 13.5 µM and the LC50 (HOP-62) was 72.4 µM. The TGI (HOP-62; read-out: pTGI (converted)) was 31.6 µM, the GI50 (SF-268 [5]) was 5.37 µM and the LC50 (SF-268 [5]) was > 100 µM. For the same molecule, the TGI (SF-268 [5]; read-out: pTGI (converted)) was > 100 µM, the GI50 (OVCAR-4) was 0.0141 µM and the CC50 (OVCAR-4; [7]) was 3.24 µM. The TGI (OVCAR-4; read-out: pTGI (converted)) was 0.977 µM, the growth at 100 µM (SF-268 [6]) was -28% and the GI50 (NCI-H522) was 2.88 µM. For the same molecule, the LC50 (NCI-H522) was > 100 µM, the TGI (NCI-H522; read-out: pTGI (converted)) was 22.9 µM and the GI50 (LOX IMVI) was 4.47 µM. For the same molecule, the LC50 (LOX IMVI) was > 100 µM, the TGI (LOX IMVI; read-out: pTGI (converted)) was 81.3 µM and the GI50 (OVCAR-3) was 1.86 µM. For the same molecule, the CC50 (OVCAR-3; [7]) was > 100 µM, the TGI (OVCAR-3; read-out: pTGI (converted)) was 4.57 µM and the GI50 (IGROV-1) was 8.71 µM. For the same molecule, the CC50 (IGROV-1; [7]) was > 100 µM and the TGI (IGROV-1; read-out: pTGI (converted)) was 56.2 µM.
